Columns and labels:
[1] = AUC in fasted healthy human at 400 mg administered as single dose suspension after consumption of high fat meal; type: ADME, organism-based; conditions: plasma
Summary of the method: (§1)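 In a crossover of 12 healthy subjects, each took a single 400 mg oral suspension dose 5 min before, midway through (about 10 min into a 20-min meal), or 20 min after a high-fat meal of about 50 g fat. Plasma was drawn 0–168 h and measured by LC-MS/MS. Parameters are noncompartmental, with AUC to the last measurable time.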

[2] = AUC in healthy human at 400 mg administered as single dose suspension coadministered with nutritional supplement; type: ADME, organism-based; conditions: plasma
Summary of the method: (§2)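 A three-way crossover in 13 healthy subjects gave one 400 mg oral suspension dose with a nutritional supplement, either alone, with metoclopramide 10 mg orally three times daily on the day before and the day of dosing, or with a single 4 mg dose of loperamide. Plasma was taken 0–168 h for LC-MS/MS. Analysis was noncompartmental.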

[3] = Tmax in fasted healthy human at 200 mg QID, po administered as suspension for 7 days; type: ADME, organism-based; conditions: in vivo
Summary of the method: (§3)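 Healthy volunteers given oral suspension (40 mg/ml) for 7 days, fasted or with nutritional supplement (Boost); four-way crossover, 14–21-day washout, nonfat snacks ≤800 cal/day allowed. On day 7 only the morning dose was given; plasma sampled predose to 168 h after it. LC-MS/MS (LLOQ 5.00 ng/ml). t1/2 = ln(2)/K from log-linear terminal slope; Tmax as median.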

[4] = Tmax in healthy human at 200 mg QID, po administered as suspension for 7 days coadministered with nutritional supplement; type: ADME, organism-based; conditions: in vivo; summary of the method: as §3
[5] = Tmax in fasted healthy human at 400 mg administered as single dose suspension after 20 mins after consumption of high fat meal; type: ADME, organism-based; conditions: in vivo
Summary of the method: (§4)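 Single oral suspension dose in healthy volunteers while fasting, 5 min before, midway through (about 10 min into a 20-min meal), or 20 min after a high-fat meal (approx 50 g fat); four-way crossover, 7–10-day washout. Plasma 0–168 h by LC-MS/MS (LLOQ 5.00 ng/ml). t1/2 = ln(2)/K; Tmax median.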

[6] = Tmax in fasted healthy human at 400 mg administered as single dose suspension after consumption of high fat meal; type: ADME, organism-based; conditions: in vivo; summary of the method: as §4
[7] = Tmax in healthy human at 400 mg administered as single dose suspension coadministered with nutritional supplement and 10 mg metoclopramide; type: ADME, organism-based; conditions: in vivo
Summary of the method: (§5)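 Single oral suspension dose with nutritional supplement, alone or with metoclopramide 10 mg orally three times daily on the day before and the day of dosing; three-way crossover, 7–10-day washout. EDTA plasma predose to 168 h, LC-MS/MS (LLOQ 5.00 ng/ml). t1/2 = ln(2)/K from terminal slope; Tmax median.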

[8] = (§6) Half life in fasted healthy human at 400 mg administered as single dose suspension; type: ADME, organism-based; conditions: in vivo
Summary of the method: (§7)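 Single oral suspension dose in fasting healthy volunteers, alone, with 12 oz ginger ale, after esomeprazole 40 mg once each morning days −2 to 1, or both; four-way crossover, 7–10-day washout. EDTA plasma 0–168 h. LC-MS/MS (LLOQ 5.00 ng/ml). t1/2 = ln(2)/K from terminal log-linear regression; Tmax median.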

[9] = Half life in fasted healthy human at 400 mg administered as single dose suspension coadministered with acidic carbonated beverage and proton pump inhibitor; type: ADME, organism-based; conditions: in vivo; summary of the method: as §7
[10] = Half life in healthy human at 400 mg BID, po administered as suspension for 7 days coadministered with nutritional supplement; type: ADME, organism-based; conditions: in vivo; summary of the method: as §3
[11] = as §6; type: ADME, organism-based; conditions: in vivo; summary of the method: as §7; remark: listed apart in the source
[12] = Half life in fasted healthy human at 400 mg administered as single dose suspension 5 mins before consumption of high fat meal; type: ADME, organism-based; conditions: in vivo; summary of the method: as §4
[13] = Half life in healthy human at 400 mg administered as single dose suspension coadministered with nutritional supplement and 10 mg metoclopramide; type: ADME, organism-based; conditions: in vivo; summary of the method: as §5
[14] = (§8) Apparent volume of distribution in fasted healthy human at 400 mg administered as single dose suspension; type: ADME, organism-based; conditions: in vivo, read-out: Vc/F
[15] = Apparent volume of distribution in fasted healthy human at 400 mg administered as single dose suspension coadministered with acidic carbonated beverage; type: ADME, organism-based; conditions: in vivo, read-out: Vc/F
Summary of the method: (§9)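 This was a four-way crossover in 12 healthy subjects with 7–10 day washouts. Each took one fasting 400 mg oral suspension dose, with 12 oz ginger ale and/or esomeprazole 40 mg once each morning on days −2 to 1, with dosing on day 1. Plasma was sampled 0–168 h and measured by LC-MS/MS (LLOQ 5.00 ng/ml). Analysis was noncompartmental, with CL/F = dose/AUC_I and V/F = (CL/F)/K.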

[16] = Apparent volume of distribution in fasted healthy human at 400 mg administered as single dose suspension coadministered with acidic carbonated beverage and proton pump inhibitor; type: ADME, organism-based; conditions: in vivo, read-out: Vc/F; summary of the method: as §9
[17] = as §8; type: ADME, organism-based; conditions: in vivo, read-out: Vc/F; remark: listed apart in the source
[18] = Apparent volume of distribution in fasted healthy human at 400 mg administered as single dose suspension after consumption of high fat meal; type: ADME, organism-based; conditions: in vivo, read-out: Vc/F; summary of the method: as §1
[19] = Apparent volume of distribution in healthy human at 400 mg administered as single dose suspension coadministered with nutritional supplement and 4 mg loperamide as two 2 mg tablets; type: ADME, organism-based; conditions: in vivo, po, read-out: Vc/F; summary of the method: as §2
Homo sapiens [20] = assay: Toxicity in healthy human assessed as adverse events at 200 mg QID, po administered as suspension for 7 days coadministered with nutritional supplement; type: organism-based; conditions: in vivo, 168 h
Summary of the method: (§10)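 Healthy volunteers monitored for adverse events, vital signs, clinical laboratory values and 12-lead ECG. Adverse events tabulated by body system or organ class and severity and summarized by treatment across the crossover regimens.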

Homo sapiens [21] = assay: Toxicity in healthy human assessed as dizziness at 200 mg QID, po administered as suspension for 7 days coadministered with nutritional supplement; type: organism-based; conditions: in vivo, 168 h
Summary of the method: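 Healthy volunteers (n = 12) took oral posaconazole suspension (40 mg/ml) with Boost at each dose for 7 days in a four-way randomized crossover with a 14- to 21-day washout. Subjects stayed fasted throughout, with nonfat snacks up to 800 cal/day allowed. Safety covered adverse events, vital signs, clinical labs and 12-lead ECG, with AEs tabulated by body system and severity per treatment.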

Homo sapiens [22] = assay: Toxicity in healthy human assessed as asthenia at 200 mg QID, po administered as suspension for 7 days coadministered with nutritional supplement; type: organism-based; conditions: in vivo, 168 h; summary of the method: as §10
Homo sapiens [23] = assay: Toxicity in healthy human assessed as nausea at 400 mg administered as single dose suspension coadministered with nutritional supplement and 4 mg loperamide as two 2 mg tablets; type: organism-based; conditions: in vivo
Summary of the method: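 Three-way randomized crossover in 13 healthy volunteers with a 7- to 10-day washout. Each period was one 400-mg oral posaconazole suspension dose with a nutritional supplement. Metoclopramide 10 mg was given orally three times daily on the day before and the day of dosing; loperamide was a single 4 mg. Safety was assessed from adverse events, tabulated by body system and severity per treatment.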

[24] = Cmax in plasma in hematopoietic stem cell transplant recipient human with GVHD; type: ADME, organism-based
[25] = Cmax in fasted healthy human plasma at 400 mg administered as single dose suspension coadministered with acidic carbonated beverage; type: ADME, organism-based; design: dose 400 mg; summary of the method: as §9
[26] = Cmax in fasted healthy human plasma at 200 mg QID, po administered as suspension for 7 days; type: ADME, organism-based; design: dose 200 mg, route oral
Summary of the method: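 Twelve healthy subjects took oral suspension for 7 days as 400 mg BID or 200 mg QID, either fasting or with a Boost-type nutritional supplement, in a crossover with 14–21 day washouts. Nonfat snacks of 800 cal/day or less were allowed. Plasma was sampled 0–168 h after the day-7 morning dose only and analysed by LC-MS/MS. AUC is AUC_τ, normalized to dose.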

[27] = AUC in fasted healthy human at 400 mg administered as single dose suspension; type: ADME, organism-based; conditions: plasma

SMILES: CC[C@@H]([C@H](C)O)n1ncn(-c2ccc(N3CCN(c4ccc(OC[C@@H]5CO[C@@](Cn6cncn6)(c6ccc(F)cc6F)C5)cc4)CC3)cc2)c1=O [POSACONAZOLE]
- AUC [1]: 21000 ng·h/mL
- AUC [2]: 8960 ng·h/mL
- Tmax [3]: 4 h
- Tmax [4]: 4 h
- Tmax [5]: 6 h
- Tmax [6]: 6 h
- Tmax [7]: 5 h
- half-life [8]: 27.4 h
- half-life [9]: 27.8 h
- half-life [10]: 29.5 h
- half-life [11]: 24.5 h
- half-life [12]: 23.9 h
- half-life [13]: 27.7 h
- Vd/F [14]: 3330 L
- Vd/F [15]: 1840 L
- Vd/F [16]: 3920 L
- Vd/F [17]: 3580 L
- Vd/F [18]: 757 L
- Vd/F [19]: 1750 L
- Activity (Homo sapiens [20]): 75%
- Activity (Homo sapiens [21]): 33%
- Activity (Homo sapiens [22]): 25%
- Activity (Homo sapiens [23]): 23%
- Cmax [24]: 1460 ng/mL
- Cmax [25]: 286 ng/mL
- Cmax [26]: 2300 ng/mL
- AUC [27]: 5600 ng·h/mL

From ChEMBL document CHEMBL1671645, “Pharmacokinetics and absorption of posaconazole oral suspension under various gastric conditions in healthy volunteers” (Antimicrob Agents Chemother, 2009)
